Experimental data reported in ChEMBL document CHEMBL3414491, “Synthesis and antitumor activities evaluation of m-(4-morpholinoquinazolin-2-yl)benzamides in vitro and in vivo” (Eur J Med Chem, 2015).
Blank lines part the entries; values can stand above or below the molecule they belong to. The source made the active and inactive calls. No cut-off for these calls is given here.

Key:
MCF7 = assay: Antiproliferative activity against human MCF7 cells after 72 hrs by MTT assay; assay type: functional, cell-based; conditions: MCF7, 72 h
Method in brief: (§1)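 MTT: cells seeded at 1500–4000 per well, grown 24 h, then given serial dilutions (1% DMSO final) for 72 h at 37 °C. MTT was added for 4 h, formazan dissolved in DMSO and absorbance read at 490 nm. Three separate experiments in triplicate; IC50 is the concentration giving 50% cell death versus control.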

[1] = Antiproliferative activity against human HCT116 cells after 72 hrs by MTT assay; assay type: functional, cell-based; conditions: HCT-116, 72 h; method in brief: as §1
HCT-116 [2] = assay: Induction of apoptosis in human HCT116 cells at 3 uM after 24 hrs by annexin V-FITC/propidium iodide staining based flow cytometry; assay type: functional
Method in brief: (§2)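 HCT-116 cells were seeded at 1.5 × 10⁵ per well, grown 24 h, then treated 24 h; vehicle control was 0.5% DMSO. Cells were stained with an Annexin V-FITC/PI kit and analysed by flow cytometry. Q4 = early apoptotic, Q2 = late apoptotic; apoptosis rate = Q2 + Q4. Means of three independent experiments.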

HCT-116 [3] = assay: Induction of chromatin condensation in human HCT116 cells at 0. 1 to 10 uM after 24 hrs by Hoechst staining based fluorescent microscopy; assay type: functional, cell-based
Method in brief: (§3)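 HCT-116 cells (15,000 per well) were grown 24 h, then exposed to 0.1, 1 or 10 µM for 24 h; vehicle control was 0.5% DMSO. Cells were photographed under phase-contrast microscopy, then stained with Hoechst 33258 for 0.5 h at 37 °C, washed with PBS and viewed by fluorescence microscopy.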

HCT-116 [4] = assay: Induction of cellular morphological changes in human HCT116 cells assessed as induction of cell shrinking at 1 and 10 uM after 24 hrs by Hoechst staining based phase contrast microscopy; assay type: functional; method in brief: as §3
HCT-116 [5] = assay: Induction of nuclear fragmentation in human HCT116 cells at 0. 1 to 10 uM after 24 hrs by Hoechst staining based fluorescent microscopy; assay type: functional, cell-based; method in brief: as §3
HCT-116 [6] = assay: Induction of cellular morphological changes in human HCT116 cells assessed as induction of vacuolization at 1 and 10 uM after 24 hrs by Hoechst staining based phase contrast microscopy; assay type: functional, cell-based; method in brief: as §3
HCT-116 [7] = assay: Induction of cellular morphological changes in human HCT116 cells assessed as induction of fragmentation at 1 and 10 uM after 24 hrs by Hoechst staining based phase contrast microscopy; assay type: functional, cell-based; method in brief: as §3
A549 = assay: Antiproliferative activity against human A549 cells after 72 hrs by MTT assay; assay type: functional, cell-based; conditions: A549, 72 h; method in brief: as §1
CCRF S-180 [8] = assay: Antitumor activity against mouse S180 cells homografted in mouse assessed as reduction tumor weight at 15 mg/kg, po once daily for 8 days; assay type: functional; conditions: CCRF S-180, 192 h
Method in brief: (§4)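 Mice (19.6 g average) had 3 × 10⁶ S180 cells injected subcutaneously into the flank and were randomized into three groups of 8. From the next day they received compound in NMP/PEG400/H2O (1:8:1) orally once daily for 8 days, or solvent alone. Body weights were recorded daily. On Day 9 tumors and bodies were weighed and tumor-weight inhibitory ratios calculated.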

HCT-116 [9] = assay: Induction of apoptosis in human HCT116 cells assessed as late apoptotic cells level at 3 uM after 24 hrs by annexin V-FITC/propidium iodide staining based flow cytometry (reference value: 3.08%); assay type: functional; method in brief: as §2
Mus musculus [10] = assay: Toxicity in mouse homografted with mouse S180 cells assessed as effect on body weight at 15 mg/kg, po once daily for 8 days; assay type: organism-based, CCRF S-180; parameters: dose 15 mg/kg, route oral; conditions: in vivo, 192 h; method in brief: as §4
HCT-116 [11] = assay: Induction of apoptosis in human HCT116 cells assessed as late apoptotic cells level at 1 uM after 24 hrs by annexin V-FITC/propidium iodide staining based flow cytometry (reference value: 3.08%); assay type: functional; method in brief: as §2
[12] = Antiproliferative activity against human U87MG cells after 72 hrs by MTT assay; assay type: functional, cell-based, U-87MG ATCC; conditions: U-87 MG; method in brief: as §1
HCT-116 [13] = assay: Induction of cell cycle arrest in human HCT116 cells assessed as accumulation at S phase at 3 uM after 24 hrs by propidium iodide staining based flow cytometry (reference value: 38.71%); assay type: functional
HCT-116 [14] = assay: Induction of cell cycle arrest in human HCT116 cells assessed as accumulation at G0/G1 phase at 3 uM after 24 hrs by propidium iodide staining based flow cytometry (reference value: 48.31%); assay type: functional
[15] = molecular target: PI3-kinase p110-delta/p85-alpha (Homo sapiens, UniProt O00329); assay: Inhibition of p110delta/p85alpha (unknown origin) using L-alpha-phosphatidylinositol incubated for 40 mins by ADP depletion detection based luciferase assay; assay type: protein-complex assay
HCT-116 [16] = assay: Induction of cell cycle arrest in human HCT116 cells assessed as accumulation at G2/M phase at 3 uM after 24 hrs by propidium iodide staining based flow cytometry (reference value: 12.98%); assay type: functional
[17] = molecular target: PI3-kinase p110-alpha/p85-alpha (Homo sapiens, UniProt P42336); assay: Inhibition of p110alpha/p85alpha (unknown origin) using L-alpha-phosphatidylinositol incubated for 40 mins by ADP depletion detection based luciferase assay; assay type: protein-complex assay
HCT-116 [18] = assay: Induction of apoptosis in human HCT116 cells assessed as early apoptotic cells level at 3 uM after 24 hrs by annexin V-FITC/propidium iodide staining based flow cytometry (reference value: 4.36%); assay type: functional; method in brief: as §2
CCRF S-180 [19] = assay: Antitumor activity against mouse S180 cells homografted in mouse assessed as reduction tumor weight at 30 mg/kg, po once daily for 8 days; assay type: functional; conditions: CCRF S-180, 192 h; method in brief: as §4
HCT-116 [20] = assay: Induction of apoptosis in human HCT116 cells assessed as early apoptotic cells level at 1 uM after 24 hrs by annexin V-FITC/propidium iodide staining based flow cytometry (reference value: 4.36%); assay type: functional; method in brief: as §2
Mus musculus [21] = assay: Toxicity in mouse homografted with mouse S180 cells assessed as effect on body weight at 30 mg/kg, po once daily for 8 days; assay type: organism-based, CCRF S-180; parameters: dose 30 mg/kg, route oral; conditions: in vivo, 192 h; method in brief: as §4
HCT-116 [22] = assay: Induction of apoptosis in human HCT116 cells at 1 uM after 24 hrs by annexin V-FITC/propidium iodide staining based flow cytometry; assay type: functional; method in brief: as §2
PI3K p110 beta/p85 alpha = PI3K p110 beta/p85 alpha (Homo sapiens, UniProt P42338); assay: Inhibition of p110beta/p85alpha (unknown origin) using L-alpha-phosphatidylinositol incubated for 40 mins by ADP depletion detection based luciferase assay; assay type: protein-complex assay
[23] = Inhibition of PI3K-mediated PI3K/Akt/mTOR pathway in human HCT116 cells assessed as reduction in Akt Ser473 phosphorylation at 10 uM incubated for 1 hr by Western blot method; assay type: cell-based; conditions: HCT-116
Method in brief: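 HCT-116 cells were seeded at 5 × 10⁵ per well and grown 16 h at 37 °C, then exposed to 10 µM for 1 h; vehicle control was 0.5% DMSO. Lysates were normalised by BCA, run on 10% SDS-PAGE, transferred to nitrocellulose and probed for AKT and p-Ser473 AKT, with β-actin as loading control. Detection was by chemiluminescence; bands were quantified densitometrically.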

[24] = molecular target: PI3-kinase subunit gamma/Phosphoinositide 3-kinase regulatory subunit 5 (Homo sapiens, UniProt P48736); assay: Inhibition of p110gamma/PIK3R5 (unknown origin) using L-alpha-phosphatidylinositol incubated for 40 mins by ADP depletion detection based luciferase assay; assay type: protein-complex assay

Chain of PI3K p110 beta/p85 alpha (P27986 whole entry): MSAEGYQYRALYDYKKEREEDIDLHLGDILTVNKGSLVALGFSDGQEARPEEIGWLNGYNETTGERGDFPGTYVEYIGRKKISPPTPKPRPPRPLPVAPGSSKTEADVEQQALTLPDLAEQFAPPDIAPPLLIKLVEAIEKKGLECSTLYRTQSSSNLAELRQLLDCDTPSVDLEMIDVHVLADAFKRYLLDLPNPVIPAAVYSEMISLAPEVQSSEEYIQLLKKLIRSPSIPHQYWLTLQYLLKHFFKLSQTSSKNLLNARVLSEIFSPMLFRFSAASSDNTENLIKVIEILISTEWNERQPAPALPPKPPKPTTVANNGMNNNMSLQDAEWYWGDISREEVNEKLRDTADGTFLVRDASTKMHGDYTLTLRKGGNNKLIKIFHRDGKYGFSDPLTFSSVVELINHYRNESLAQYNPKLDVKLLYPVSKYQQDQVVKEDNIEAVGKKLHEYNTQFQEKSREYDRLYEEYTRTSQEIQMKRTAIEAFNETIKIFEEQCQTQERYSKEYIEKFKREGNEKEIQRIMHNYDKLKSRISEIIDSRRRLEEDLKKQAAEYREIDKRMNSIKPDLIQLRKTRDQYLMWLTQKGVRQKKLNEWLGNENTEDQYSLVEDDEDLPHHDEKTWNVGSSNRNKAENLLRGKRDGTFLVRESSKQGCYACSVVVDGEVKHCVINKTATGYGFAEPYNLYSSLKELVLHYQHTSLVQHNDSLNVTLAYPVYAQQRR
Chain of PI3K p110 beta/p85 alpha (P42338 whole entry): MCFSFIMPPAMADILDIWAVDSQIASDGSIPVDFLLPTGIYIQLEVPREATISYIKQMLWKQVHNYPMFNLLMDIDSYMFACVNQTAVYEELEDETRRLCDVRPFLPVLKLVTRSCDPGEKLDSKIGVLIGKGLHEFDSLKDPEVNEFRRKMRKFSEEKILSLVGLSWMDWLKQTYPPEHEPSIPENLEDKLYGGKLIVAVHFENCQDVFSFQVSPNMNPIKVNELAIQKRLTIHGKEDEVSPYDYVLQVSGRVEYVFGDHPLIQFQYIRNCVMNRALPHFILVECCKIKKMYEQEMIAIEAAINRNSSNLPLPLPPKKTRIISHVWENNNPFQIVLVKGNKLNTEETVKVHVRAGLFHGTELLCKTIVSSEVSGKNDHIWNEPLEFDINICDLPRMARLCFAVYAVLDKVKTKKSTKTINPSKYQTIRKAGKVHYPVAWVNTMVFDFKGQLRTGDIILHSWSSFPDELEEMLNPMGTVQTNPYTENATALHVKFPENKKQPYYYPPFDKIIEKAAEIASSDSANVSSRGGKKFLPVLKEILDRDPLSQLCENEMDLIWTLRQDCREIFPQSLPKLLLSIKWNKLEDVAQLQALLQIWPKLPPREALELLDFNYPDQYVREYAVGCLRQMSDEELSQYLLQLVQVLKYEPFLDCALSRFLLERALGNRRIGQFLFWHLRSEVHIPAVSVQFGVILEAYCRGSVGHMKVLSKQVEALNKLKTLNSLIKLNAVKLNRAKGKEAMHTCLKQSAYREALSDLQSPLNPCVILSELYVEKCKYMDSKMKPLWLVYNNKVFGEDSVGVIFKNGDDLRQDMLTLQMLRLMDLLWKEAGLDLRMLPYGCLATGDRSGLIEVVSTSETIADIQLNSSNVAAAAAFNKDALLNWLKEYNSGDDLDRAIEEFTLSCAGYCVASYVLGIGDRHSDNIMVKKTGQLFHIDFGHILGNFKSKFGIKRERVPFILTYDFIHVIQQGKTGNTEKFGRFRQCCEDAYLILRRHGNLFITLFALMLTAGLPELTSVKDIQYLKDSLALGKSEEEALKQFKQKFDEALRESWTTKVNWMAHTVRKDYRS
Chain of PI3-kinase p110-delta/p85-alpha (P27986 whole entry): as the sequence (P27986 whole entry) above
Chain of PI3-kinase p110-delta/p85-alpha (O00329 whole entry): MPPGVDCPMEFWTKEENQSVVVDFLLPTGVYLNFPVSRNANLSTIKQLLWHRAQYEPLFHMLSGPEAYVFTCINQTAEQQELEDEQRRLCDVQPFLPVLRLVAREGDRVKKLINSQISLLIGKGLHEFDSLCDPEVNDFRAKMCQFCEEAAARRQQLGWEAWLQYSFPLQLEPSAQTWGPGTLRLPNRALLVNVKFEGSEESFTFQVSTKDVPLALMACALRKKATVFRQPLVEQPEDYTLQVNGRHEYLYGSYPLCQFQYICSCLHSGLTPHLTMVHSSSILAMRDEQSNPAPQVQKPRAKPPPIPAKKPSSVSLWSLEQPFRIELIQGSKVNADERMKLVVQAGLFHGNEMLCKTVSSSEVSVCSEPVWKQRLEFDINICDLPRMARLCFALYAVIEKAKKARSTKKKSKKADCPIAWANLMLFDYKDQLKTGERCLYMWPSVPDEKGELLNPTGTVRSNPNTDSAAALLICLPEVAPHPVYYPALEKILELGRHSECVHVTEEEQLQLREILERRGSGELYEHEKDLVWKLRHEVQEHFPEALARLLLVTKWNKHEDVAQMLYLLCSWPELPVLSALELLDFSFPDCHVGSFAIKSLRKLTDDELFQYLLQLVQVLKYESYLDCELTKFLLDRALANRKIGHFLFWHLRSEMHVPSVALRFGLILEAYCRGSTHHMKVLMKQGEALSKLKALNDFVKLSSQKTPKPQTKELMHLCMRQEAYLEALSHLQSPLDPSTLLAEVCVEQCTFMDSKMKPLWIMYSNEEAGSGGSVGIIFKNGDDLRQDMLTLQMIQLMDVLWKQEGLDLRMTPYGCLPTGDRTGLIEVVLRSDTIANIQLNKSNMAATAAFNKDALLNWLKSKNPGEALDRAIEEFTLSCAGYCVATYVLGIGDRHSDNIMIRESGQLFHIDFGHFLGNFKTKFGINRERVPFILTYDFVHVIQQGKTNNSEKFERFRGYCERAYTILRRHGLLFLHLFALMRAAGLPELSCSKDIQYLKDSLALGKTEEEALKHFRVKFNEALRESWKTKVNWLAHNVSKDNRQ
Chain of PI3-kinase p110-alpha/p85-alpha (P27986 whole entry): as the sequence (P27986 whole entry) above
Chain of PI3-kinase p110-alpha/p85-alpha (P42336 whole entry): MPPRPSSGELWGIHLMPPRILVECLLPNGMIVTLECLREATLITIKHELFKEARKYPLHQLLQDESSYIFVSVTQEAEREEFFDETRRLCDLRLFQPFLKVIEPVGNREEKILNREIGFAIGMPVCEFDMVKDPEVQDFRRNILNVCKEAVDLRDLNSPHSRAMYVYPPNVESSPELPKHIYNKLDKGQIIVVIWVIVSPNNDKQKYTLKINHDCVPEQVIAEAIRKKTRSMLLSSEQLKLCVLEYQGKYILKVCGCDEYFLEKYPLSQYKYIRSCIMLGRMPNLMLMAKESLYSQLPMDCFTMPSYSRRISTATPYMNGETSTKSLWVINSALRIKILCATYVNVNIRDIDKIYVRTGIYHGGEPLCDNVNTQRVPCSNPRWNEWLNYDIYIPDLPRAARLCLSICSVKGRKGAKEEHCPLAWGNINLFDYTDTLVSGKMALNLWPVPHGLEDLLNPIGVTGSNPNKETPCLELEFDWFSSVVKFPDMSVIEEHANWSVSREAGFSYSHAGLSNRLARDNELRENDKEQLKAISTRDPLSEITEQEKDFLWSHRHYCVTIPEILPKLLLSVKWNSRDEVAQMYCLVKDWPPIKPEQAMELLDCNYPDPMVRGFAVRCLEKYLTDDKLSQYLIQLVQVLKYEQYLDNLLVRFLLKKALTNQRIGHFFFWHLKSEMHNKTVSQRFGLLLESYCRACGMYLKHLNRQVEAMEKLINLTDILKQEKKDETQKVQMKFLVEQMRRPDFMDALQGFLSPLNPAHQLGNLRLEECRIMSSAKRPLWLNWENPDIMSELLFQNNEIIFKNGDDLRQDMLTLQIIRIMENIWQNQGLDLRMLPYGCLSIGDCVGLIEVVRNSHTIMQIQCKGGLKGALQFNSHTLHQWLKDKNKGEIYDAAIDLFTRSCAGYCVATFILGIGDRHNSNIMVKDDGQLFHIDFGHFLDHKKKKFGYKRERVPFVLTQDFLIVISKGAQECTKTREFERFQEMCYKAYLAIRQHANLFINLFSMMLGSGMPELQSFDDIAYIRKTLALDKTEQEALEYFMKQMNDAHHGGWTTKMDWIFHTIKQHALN

- IC50 (MCF7): 14.9 µM
Compound: CNC(=O)COc1cc2nc(-c3cc(OC)cc(C(N)=O)c3)nc(N3CCOCC3)c2cc1OC
- IC50 [1]: 21.7 µM

- IC50 (MCF7): 5.01 µM
Compound: COc1cc2nc(-c3cccc(C(=O)N(C)C)c3)nc(N3CCOCC3)c2cc1OC
- IC50 [1]: 4.73 µM

- IC50 (A549): 1.68 µM
- IC50 (MCF7): 1.09 µM
- IC50 [15]: 0.33 µM
- IC50 [17]: 0.096 µM
- IC50 (PI3K p110 beta/p85 alpha): 0.128 µM
- IC50 [24]: 0.465 µM
Compound: COc1cc2nc(-c3cc(OC(F)(F)F)cc(C(N)=O)c3)nc(N3CCOCC3)c2cc1OC
- Activity (HCT-116 [2]): 27.3%
- Activity (HCT-116 [3]): Active
- Activity (HCT-116 [4]): Active
- Activity (HCT-116 [5]): Active
- Activity (HCT-116 [6]): Active
- Activity (HCT-116 [7]): Active
- inhibition in vivo at 15 mg/kg (CCRF S-180 [8]): 49.3%
- Activity (HCT-116 [9]): 7.59%
- Activity (Mus musculus [10]): Non-toxic
- IC50 [1]: 0.3 µM
- Activity (HCT-116 [11]): 6.76%
- IC50 [12]: 0.6 µM
- Activity (HCT-116 [13]): 20.11%
- Activity (HCT-116 [14]): 56.69%
- Activity (HCT-116 [16]): 23.19%
- Activity (HCT-116 [18]): 16.25%
- inhibition in vivo at 30 mg/kg (CCRF S-180 [19]): 64.2%
- Activity (HCT-116 [20]): 11.5%
- Activity (Mus musculus [21]): Non-toxic
- Activity (HCT-116 [22]): 22.7%
- inhibition [23]: Active

- IC50 (MCF7): 7.52 µM
Compound: COCCOc1cc2nc(-c3cc(OC)cc(C(N)=O)c3)nc(N3CCOCC3)c2cc1OCCOC
- IC50 [1]: 9.04 µM

- IC50 (MCF7): 4.6 µM
Compound: COc1cc2nc(-c3ccc(C(N)=O)cc3)nc(N3CCOCC3)c2cc1OC
- IC50 [1]: 1.25 µM

- IC50 (A549): 26.1 µM
- IC50 (MCF7): 2.14 µM
Compound: COc1cc2nc(-c3cccc(C(N)=O)c3)nc(N3CCOCC3)c2cc1OC
- IC50 [1]: 0.9 µM
- IC50 [12]: 1.57 µM

- IC50 (A549): 9.22 µM
- IC50 (MCF7): 1.75 µM
Compound: COc1cc(C(N)=O)cc(-c2nc(N3CCOCC3)c3cc(OC)c(OC)cc3n2)c1
- IC50 [1]: 0.45 µM
- IC50 [12]: 1.01 µM

- IC50 (MCF7): 6.2 µM
Compound: CNC(=O)c1cccc(-c2nc(N3CCOCC3)c3cc(OC)c(OC)cc3n2)c1
- IC50 [1]: 2.52 µM

- IC50 (A549): 9.37 µM
- IC50 (MCF7): 1.01 µM
Compound: COc1cc(C(N)=O)cc(-c2nc(N3CCOCC3)c3cc(OC)c(OCCN4CCCC4)cc3n2)c1
- IC50 [1]: 0.81 µM
- IC50 [12]: 2.45 µM

- IC50 (MCF7): 5.66 µM
Compound: COc1cc(C(N)=O)cc(-c2nc(N3CCOCC3)c3cc(OC)c(OCCN4CCOCC4)cc3n2)c1
- IC50 [1]: 4.72 µM

- IC50 (MCF7): 3.49 µM
Compound: COc1cc2nc(-c3cccc(NC(C)=O)c3)nc(N3CCOCC3)c2cc1OC
- IC50 [1]: 1.42 µM

- IC50 (MCF7): 24.4 µM
Compound: COc1cc(C(N)=O)cc(-c2nc(N3CCOCC3)c3cc(OC)c(OCC(=O)N4CCOCC4)cc3n2)c1
- IC50 [1]: 6.48 µM

- IC50 (MCF7): 4.24 µM
Compound: COc1cc2nc(-c3ccc(Cl)c(C(N)=O)c3)nc(N3CCOCC3)c2cc1OC
- IC50 [1]: 2.97 µM

- IC50 (MCF7): 10.3 µM
Compound: COc1cc(C(N)=O)cc(-c2nc(N3CCOCC3)c3cc(OC)c(OCc4ccccc4)cc3n2)c1
- IC50 [1]: 6.45 µM

Compound: COc1cc(C(N)=O)cc(-c2nc(N3CCOCC3)c3cc(OC)c(OCC(=O)N4CCN(C)CC4)cc3n2)c1
- IC50 (MCF7): 18.7 µM
- IC50 [1]: 9.44 µM
